What all share (assay type): nucleic-acid assay
The test system of test [1] is Nucleic Acid. The test can be described thus: Binding affinity to 5'-ATGGTTC-3' in Escherichia coli pCDMF6 by DNase1 foot-printing titration method. In short, it runs like this:
(§1)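 The plasmid target was built by ligating an annealed synthetic oligonucleotide pair carrying the tandem match sites. A primer was 5'-end-labelled with ³²P, and binding was measured by DNase I footprinting titrations.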

The test system of test [2] is Nucleic Acid. The test can be described thus: Binding affinity to 11mer DNA duplex 5'-CTATGGTAGAC-3' assessed as change in melting temperature by spectroscopic analysis. In short, it runs like this: (§2)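 Duplex melting temperatures were measured on a spectrophotometer with a thermo-controlled cell holder in 10 mM sodium cacodylate buffer.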
Test [3] deals with Nucleic Acid. The test can be described thus: Binding affinity to 5'-ATGGTT-3' in Escherichia coli pCDMF6 by DNase1 foot-printing titration method. In a few lines:
as §1

In test [4] the test system is Nucleic Acid. The test can be described thus: Binding affinity to 5'-ATGGTA-3' in Escherichia coli pCDMF6 by DNase1 foot-printing titration method. In a few lines: as §1
Test [5] deals with Nucleic Acid. The test can be described thus: Binding affinity to 5'-ATGGTG-3' in Escherichia coli pCDMF6 by DNase1 foot-printing titration method. In a few lines: as §1
Test [6] concerns Nucleic Acid. The test can be described thus: Binding affinity to 11mer DNA duplex 5'-CTCTGGCACAC-3' assessed as change in melting temperature by spectroscopic analysis. In short, it runs like this: as §2
In test [7] the test system is Nucleic Acid. The test can be described thus: Binding affinity to 11mer DNA duplex 5'-CTCTGTTACCA-3' assessed as change in melting temperature by spectroscopic analysis. In a few lines:
as §2

The subject of test [8] is Nucleic Acid. The test can be described thus: Binding affinity to 11mer DNA duplex 5'-CTATGTTACCA-3' assessed as change in melting temperature by spectroscopic analysis. In a few lines:
as §2

The text below walks through data of ChEMBL document CHEMBL1153588, “DNA sequence selectivity of hairpin polyamide turn units” (Bioorg Med Chem Lett, 2009).

As usually defined, the ΔTm is the shift of the melting midpoint relative to a reference. As to `CN(C)CCCNC(=O)CCNC(=O)c1cc(NC(=O)c2cc(NC(=O)c3cc(NC(=O)CCCNC(=O)c4cc(NC(=O)c5nc(NC(=O)c6nccn6C)cn5C)cn4C)cn3C)cn2C)cn1C`, the Ka is below 1 ×10⁷ /M in the test with Nucleic Acid [1], 2.1 ×10⁸ /M in the test on Nucleic Acid [3], 2 ×10⁸ /M in the test on Nucleic Acid [4] and below 1 ×10⁷ /M in the test with Nucleic Acid [5]. The ΔTm in the test with Nucleic Acid [2] amounted to 9.2 °C.

With `CN(C)CCCNC(=O)CCNC(=O)c1cc(NC(=O)c2cc(NC(=O)c3nc(NC(=O)C[C@@H](N)CNC(=O)c4cc(NC(=O)c5nc(NC(=O)c6nccn6C)cn5C)cn4C)cn3C)cn2C)cn1C`, the ΔTm with Nucleic Acid [6] is 6.7 °C.

In the case of `CN(C)CCCNC(=O)CCNC(=O)c1cc(NC(=O)c2cc(NC(=O)c3cc(NC(=O)C[C@@H](N)CNC(=O)c4cc(NC(=O)c5nc(NC(=O)c6nccn6C)cn5C)cn4C)cn3C)cn2C)cn1C`, the Ka in the test with Nucleic Acid [1] was 5 ×10⁷ /M; in the test with Nucleic Acid [3], 3.3 ×10⁹ /M; in the test with Nucleic Acid [4] it was 1.8 ×10⁹ /M; with Nucleic Acid [5] it was below 1 ×10⁷ /M. For the same compound, the ΔTm in the test on Nucleic Acid [2] turned out to be 14.9 °C.

In the case of `CN(C)CCCNC(=O)CCNC(=O)c1cc(NC(=O)c2cc(NC(=O)c3cc(NC(=O)[C@H](O)CCNC(=O)c4cc(NC(=O)c5nc(NC(=O)c6nccn6C)cn5C)cn4C)cn3C)cn2C)cn1C`, the ΔTm in the test on Nucleic Acid [2] is 10 °C.

`CN(C)CCCNC(=O)CCNC(=O)c1cc(NC(=O)c2cc(NC(=O)c3nc(NC(=O)[C@H](N)CCNC(=O)c4cc(NC(=O)c5nc(NC(=O)c6nccn6C)cn5C)cn4C)cn3C)cn2C)cn1C`: the ΔTm with Nucleic Acid [6] was 8.3 °C.

`CN(C)CCCNC(=O)CCNC(=O)c1cc(NC(=O)c2cc(NC(=O)c3cc(NC(=O)[C@H](N)CCNC(=O)c4cc(NC(=O)c5nc(NC(=O)c6nccn6C)cn5C)cn4C)cn3C)cn2C)cn1C`: the Ka in the test on Nucleic Acid [1] was 3.9 ×10⁷ /M; in the test on Nucleic Acid [3], 1.6 ×10⁹ /M; in the test with Nucleic Acid [4], 1.7 ×10⁹ /M; in the test on Nucleic Acid [5], below 1 ×10⁷ /M. For the same compound, the thermal shift (ΔTm) with Nucleic Acid [2] came out at 14.7 °C.

With `CN(C)CCCNC(=O)CCNC(=O)c1cc(NC(=O)c2cc(NC(=O)c3cc(NC(=O)C[C@H](N)CNC(=O)c4cc(NC(=O)c5cc(NC(=O)c6nccn6C)cn5C)cn4C)cn3C)cn2C)cn1C`, the ΔTm in the test on Nucleic Acid [7] was 11.6 °C; in the test with Nucleic Acid [8], 17 °C.

In the case of `CN(C)CCCNC(=O)CCNC(=O)c1cc(NC(=O)c2cc(NC(=O)c3cc(NC(=O)[C@H](N)CCNC(=O)c4cc(NC(=O)c5cc(NC(=O)c6nccn6C)cn5C)cn4C)cn3C)cn2C)cn1C`, the ΔTm was determined as 10.9 °C in the test with Nucleic Acid [7] and 15.9 °C with Nucleic Acid [8].

Take `CC(=O)N[C@@H](CNC(=O)c1cc(NC(=O)c2nc(NC(=O)c3nccn3C)cn2C)cn1C)CC(=O)Nc1cc(C(=O)Nc2cc(C(=O)Nc3cc(C(=O)NCCC(=O)NCCCN(C)C)n(C)c3)n(C)c2)n(C)c1`: the Ka in the test on Nucleic Acid [1] is 8.9 ×10⁷ /M; with Nucleic Acid [3], 2 ×10⁹ /M; with Nucleic Acid [4], 5.2 ×10⁹ /M; in the test with Nucleic Acid [5], below 1 ×10⁷ /M. Besides, the ΔTm in the test with Nucleic Acid [2] was 12.2 °C.

For `CC(=O)N[C@H](CCNC(=O)c1cc(NC(=O)c2nc(NC(=O)c3nccn3C)cn2C)cn1C)C(=O)Nc1cc(C(=O)Nc2cc(C(=O)Nc3cc(C(=O)NCCC(=O)NCCCN(C)C)n(C)c3)n(C)c2)n(C)c1`, the Ka is below 1 ×10⁷ /M with Nucleic Acid [1], 3.2 ×10⁸ /M with Nucleic Acid [3], 2.1 ×10⁸ /M in the test with Nucleic Acid [4] and below 1 ×10⁷ /M in the test with Nucleic Acid [5]. The ΔTm in the test with Nucleic Acid [2] was 10.1 °C.

On to `CN(C)CCCNC(=O)CCNC(=O)c1cc(NC(=O)c2cc(NC(=O)c3cc(NC(=O)[C@@H](F)CCNC(=O)c4cc(NC(=O)c5nc(NC(=O)c6nccn6C)cn5C)cn4C)cn3C)cn2C)cn1C`, for which, in the test on Nucleic Acid [2], the ΔTm amounted to 7.9 °C.

With `CN(C)CCCNC(=O)CCNC(=O)c1cc(NC(=O)c2cc(NC(=O)c3cc(NC(=O)C[C@H](N)CNC(=O)c4cc(NC(=O)c5nc(NC(=O)c6nccn6C)cn5C)cn4C)cn3C)cn2C)cn1C`, the Ka in the test with Nucleic Acid [1] was 6 ×10⁷ /M; in the test on Nucleic Acid [3], 1.1 ×10⁹ /M; with Nucleic Acid [4] it was 1.3 ×10⁹ /M; in the test with Nucleic Acid [5], below 1 ×10⁷ /M. Besides, the ΔTm with Nucleic Acid [2] is 14.7 °C.

For the compound `CN(C)CCCNC(=O)CCNC(=O)c1cc(NC(=O)c2cc(NC(=O)c3cc(NC(=O)C[C@@H](N)CNC(=O)c4cc(NC(=O)c5cc(NC(=O)c6nccn6C)cn5C)cn4C)cn3C)cn2C)cn1C`, the ΔTm turned out to be 13 °C with Nucleic Acid [7] and 18 °C in the test with Nucleic Acid [8].

Consider `CN(C)CCCNC(=O)CCNC(=O)c1cc(NC(=O)c2cc(NC(=O)c3nc(NC(=O)C[C@H](N)CNC(=O)c4cc(NC(=O)c5nc(NC(=O)c6nccn6C)cn5C)cn4C)cn3C)cn2C)cn1C`, for which, in the test with Nucleic Acid [6], the ΔTm stood at 6 °C.

Take `CN(C)CCCNC(=O)CCNC(=O)c1cc(NC(=O)c2cc(NC(=O)c3cc(NC(=O)[C@H](F)CCNC(=O)c4cc(NC(=O)c5nc(NC(=O)c6nccn6C)cn5C)cn4C)cn3C)cn2C)cn1C`: in the test with Nucleic Acid [2], the ΔTm was 8.3 °C.

As to `CN(C)CCCNC(=O)CCNC(=O)c1cc(NC(=O)c2cc(NC(=O)c3cc(NC(=O)[C@@H](O)CCNC(=O)c4cc(NC(=O)c5nc(NC(=O)c6nccn6C)cn5C)cn4C)cn3C)cn2C)cn1C`, the ΔTm in the test with Nucleic Acid [2] was 5.8 °C.
